# ChEMBL document CHEMBL1833793 (Bioorg Med Chem Lett, 2011)
# The source made the active and inactive calls. The calls are words filed in the database; no cut-off is given here.
# Experiments:
# Rattus norvegicus [1] = species: Rattus norvegicus; assay: Inhibition of food intake in rat after 24 hrs starvation; type: functional, organism-based
# Liver microsomes = assay: Intrinsic clearance in rat liver microsome; type: ADME
# [2] = Plasma concentration in cPP-induced feeding rat model at 30 mg/kg, po after 6 hrs; type: ADME, organism-based; design: dose 30 mg/kg, route oral
# How it was run: (§1)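 Satellite rats (n = 2/dose per week), cannulated in the lateral cerebral ventricle for the feeding study, dosed orally at 3, 10 or 30 mg/kg as a suspension in 20% HP-β-cyclodextrin. Plasma was sampled 1, 2, 4, 6 or 24 h after dosing, alongside i.c.v. cPP (0.6 nmol) feeding tests. Values are given as mean with SD.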
# [3] = molecular target: T1, 5-hydroxytryptamine receptor 1A (Homo sapiens, UniProt P08908); assay: Binding affinity to human 5HT1A receptor
# T1 sequence (P08908 whole entry): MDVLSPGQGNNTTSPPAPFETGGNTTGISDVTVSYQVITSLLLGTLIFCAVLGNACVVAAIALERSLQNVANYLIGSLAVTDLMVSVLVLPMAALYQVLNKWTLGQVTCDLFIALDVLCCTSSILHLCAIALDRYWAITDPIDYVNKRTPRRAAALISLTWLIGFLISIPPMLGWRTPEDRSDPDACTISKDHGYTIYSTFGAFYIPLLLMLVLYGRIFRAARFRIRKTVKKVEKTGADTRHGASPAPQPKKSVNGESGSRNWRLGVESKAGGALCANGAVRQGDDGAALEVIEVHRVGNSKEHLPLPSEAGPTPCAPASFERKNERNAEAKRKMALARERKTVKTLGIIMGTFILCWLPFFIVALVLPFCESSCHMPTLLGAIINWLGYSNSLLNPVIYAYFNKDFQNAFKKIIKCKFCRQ
# [4] = Plasma concentration in cPP-induced feeding rat model at 3 mg/kg, po after 1 hr; type: ADME, organism-based; design: dose 3 mg/kg, route oral
# How it was run: (§2)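 Satellite rats (n = 2/dose) sampled each week alongside the cPP feeding test; Lu-series dosed po at 3, 10 or 30 mg/kg as suspension in 20% HP-β-cyclodextrin; plasma (ng/mL) and brain tissue (ng/g) levels taken at 1, 2, 4, 6 and 24 h post-dose; mean ± SD reported.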
# [5] = Plasma concentration in cPP-induced feeding rat model at 10 mg/kg, po after 4 hrs; type: ADME, organism-based; design: dose 10 mg/kg, route oral; how it was run: as §2
# [6] = molecular target: 5-hydroxytryptamine receptor 2B (Homo sapiens, UniProt P41595); assay: Binding affinity to human 5HT2B receptor
# [7] = molecular target: T2, Neuropeptide Y receptor type 5 (Rattus norvegicus, UniProt Q63634); assay: Antagonist activity at rat NPY5 receptor; type: functional
# T2 sequence (Q63634 whole entry): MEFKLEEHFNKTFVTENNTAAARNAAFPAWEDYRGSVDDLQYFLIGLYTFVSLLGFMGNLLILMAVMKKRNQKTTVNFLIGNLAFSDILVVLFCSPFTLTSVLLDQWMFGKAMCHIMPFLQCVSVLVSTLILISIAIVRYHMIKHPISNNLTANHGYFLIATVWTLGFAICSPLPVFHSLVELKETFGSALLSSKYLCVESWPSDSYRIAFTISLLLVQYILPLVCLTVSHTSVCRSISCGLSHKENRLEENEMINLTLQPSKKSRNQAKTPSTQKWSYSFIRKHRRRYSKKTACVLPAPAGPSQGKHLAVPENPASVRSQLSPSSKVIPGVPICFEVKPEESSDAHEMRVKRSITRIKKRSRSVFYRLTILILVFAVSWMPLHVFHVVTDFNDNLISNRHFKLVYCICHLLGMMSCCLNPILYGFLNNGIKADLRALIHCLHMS
# [8] = Drug uptake in brain of cPP-induced feeding rat model at 10 mg/kg, po after 2 hrs; type: ADME, organism-based; design: dose 10 mg/kg, route oral; conditions: read-out: Drug uptake; how it was run: as §2
# [9] = Drug uptake in brain of cPP-induced feeding rat model at 30 mg/kg, po after 2 hrs; type: ADME, organism-based; design: dose 30 mg/kg, route oral; conditions: read-out: Drug uptake; how it was run: as §2
# [10] = Drug uptake in brain of cPP-induced feeding rat model at 30 mg/kg, po after 4 hrs; type: ADME, organism-based; design: dose 30 mg/kg, route oral; conditions: read-out: Drug uptake; how it was run: as §2
# [11] = Drug uptake in brain of cPP-induced feeding rat model at 3 mg/kg, po after 6 hrs; type: ADME, organism-based; design: dose 3 mg/kg, route oral; conditions: read-out: Drug uptake; how it was run: as §2
# [12] = Plasma protein binding in rat; type: ADME, cell-free; conditions: read-out: PPB (converted)
# [13] = molecular target: T3, Neuropeptide Y receptor type 2 (Homo sapiens, UniProt P49146); assay: Antagonist activity at human NPY2 receptor assessed as calcium mobilization by FLIPR assay; type: functional
# T3 sequence (P49146 whole entry): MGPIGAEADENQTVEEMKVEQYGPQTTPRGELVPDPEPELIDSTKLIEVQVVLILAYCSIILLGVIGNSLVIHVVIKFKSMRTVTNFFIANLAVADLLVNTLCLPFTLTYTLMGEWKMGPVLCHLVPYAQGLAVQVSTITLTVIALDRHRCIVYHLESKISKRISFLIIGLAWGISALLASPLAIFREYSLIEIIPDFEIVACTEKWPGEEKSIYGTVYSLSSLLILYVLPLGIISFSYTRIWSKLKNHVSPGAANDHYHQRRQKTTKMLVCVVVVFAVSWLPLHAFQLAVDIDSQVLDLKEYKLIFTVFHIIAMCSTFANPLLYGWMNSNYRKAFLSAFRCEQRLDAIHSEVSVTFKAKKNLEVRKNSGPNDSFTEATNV
# [14] = Plasma concentration in cPP-induced feeding rat model at 30 mg/kg, po after 2 hrs; type: ADME, organism-based; design: dose 30 mg/kg, route oral; how it was run: as §1
# [15] = Plasma clearance in Sprague-Dawley rat at 1 mg/kg, iv and 2 mg/kg, po by HPLC analysis; type: ADME, organism-based
# How it was run: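 Male Sprague-Dawley rats (200–250 g, n = 2) with jugular and carotid cannulae, dosed 1 mg/kg iv and 2 mg/kg po in crossover after 24 h washout. Vehicle was 20% beta cyclodextrin, pH adjusted with methanesulfonic acid to give a solution. Automated serial blood sampling took 12 time points over 24 h. Plasma was quantified by HPLC-MS/MS, with noncompartmental analysis.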
# [16] = Plasma concentration in cPP-induced feeding rat model at 10 mg/kg, po after 6 hrs; type: ADME, organism-based; design: dose 10 mg/kg, route oral; how it was run: as §2
# Cytochrome P450 2D6 = Cytochrome P450 2D6 (Homo sapiens, UniProt P10635); assay: Inhibition of CYP2D6; type: ADME
# [17] = Drug uptake in brain of cPP-induced feeding rat model at 30 mg/kg, po after 6 hrs; type: ADME, organism-based; design: dose 30 mg/kg, route oral; conditions: read-out: Drug uptake; how it was run: as §2
# [18] = Plasma clearance in mouse at 1 mg/kg, iv and 2 mg/kg, po by HPLC analysis; type: ADME, organism-based
# [19] = Plasma concentration in cPP-induced feeding rat model at 3 mg/kg, po after 6 hrs; type: ADME, organism-based; design: dose 3 mg/kg, route oral; how it was run: as §1
# [20] = Plasma concentration in cPP-induced feeding rat model at 10 mg/kg, po after 1 hr; type: ADME, organism-based; design: dose 10 mg/kg, route oral; how it was run: as §2
# Rattus norvegicus [21] = assay: Inhibition of cPP-induced food intake in po dosed rat administered 1 to 24 hrs before cPP challenge measured for 1 hr; type: functional, organism-based
# How it was run: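 Rats with lateral-ventricle cannulae dosed po with 20% cyclodextrin vehicle or drug (3, 10, 30 mg/kg) 1, 2, 4, 6 or 24 h before i.c.v. cPP (0.6 nmol); food intake monitored 1 h; randomized weekly crossover, n = 2/condition, 16–20 per group; percent of vehicle + cPP intake, one-way ANOVA with Newman–Keuls.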
# [22] = Drug uptake in brain of cPP-induced feeding rat model at 3 mg/kg, po after 4 hrs; type: ADME, organism-based; design: dose 3 mg/kg, route oral; conditions: read-out: Drug uptake; how it was run: as §2
# 5-hydroxytryptamine receptor 2B, sequence (P41595 whole entry): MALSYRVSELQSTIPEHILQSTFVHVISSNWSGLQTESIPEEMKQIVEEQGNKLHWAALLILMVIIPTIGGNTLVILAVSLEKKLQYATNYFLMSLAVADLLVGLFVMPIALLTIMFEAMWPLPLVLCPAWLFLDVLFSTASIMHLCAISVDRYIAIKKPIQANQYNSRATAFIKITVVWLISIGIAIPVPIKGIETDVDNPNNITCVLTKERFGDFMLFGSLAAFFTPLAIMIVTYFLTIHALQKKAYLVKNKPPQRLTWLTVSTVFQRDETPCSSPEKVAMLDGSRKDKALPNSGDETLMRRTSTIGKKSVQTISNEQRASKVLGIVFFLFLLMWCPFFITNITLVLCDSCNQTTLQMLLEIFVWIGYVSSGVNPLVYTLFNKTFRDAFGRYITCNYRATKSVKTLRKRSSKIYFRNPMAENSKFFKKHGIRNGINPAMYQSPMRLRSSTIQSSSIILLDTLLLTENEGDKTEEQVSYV
# Cytochrome P450 2D6, sequence (P10635 whole entry): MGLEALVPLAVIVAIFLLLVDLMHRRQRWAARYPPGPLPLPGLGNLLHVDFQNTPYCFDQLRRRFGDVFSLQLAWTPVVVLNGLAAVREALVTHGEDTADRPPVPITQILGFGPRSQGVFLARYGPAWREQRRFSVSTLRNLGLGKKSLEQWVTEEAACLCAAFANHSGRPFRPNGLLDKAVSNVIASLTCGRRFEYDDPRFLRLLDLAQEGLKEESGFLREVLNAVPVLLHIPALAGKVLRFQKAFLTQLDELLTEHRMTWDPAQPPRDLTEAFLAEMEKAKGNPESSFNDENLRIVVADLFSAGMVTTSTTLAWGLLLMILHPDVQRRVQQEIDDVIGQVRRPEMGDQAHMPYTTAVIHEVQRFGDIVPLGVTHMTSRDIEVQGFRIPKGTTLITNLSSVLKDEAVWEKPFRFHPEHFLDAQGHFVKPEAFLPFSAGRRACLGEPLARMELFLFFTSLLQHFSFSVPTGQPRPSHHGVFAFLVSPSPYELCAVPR
compound,measurement,setting,value
CS(=O)(=O)NC[C@H]1CC[C@H](Nc2nc3c(s2)CCSc2ccccc2-3)CC1,inhibition,Rattus norvegicus [1],inactive
same,CL,Liver microsomes,40 mL/min
same,concentration at 6 h,[2],181 ng/mL
same,Ki,[3],478 nM
same,concentration at 1 h,[4],54 ng/mL
same,concentration at 4 h,[5],141 ng/mL
same,Ki,[6],245 nM
same,Ki,[7],1.4 nM
same,concentration at 2 h,[8],244 ng/g
same,concentration at 2 h,[9],319 ng/g
same,concentration at 4 h,[10],643 ng/g
same,concentration at 6 h,[11],30 ng/g
same,fraction unbound,[12],0.006
same,IC50,[13],> 1000 nM
same,concentration at 2 h,[14],337 ng/mL
same,clearance,[15],18.3 mL/min/kg
same,concentration at 6 h,[16],46 ng/mL
same,IC50,Cytochrome P450 2D6,> 10000 nM
same,concentration at 6 h,[17],401 ng/g
same,clearance,[18],5 mL/min/kg
same,concentration at 6 h,[19],30 ng/mL
same,concentration at 1 h,[20],159 ng/mL
same,inhibition,Rattus norvegicus [21],Dose-dependent effect
same,concentration at 4 h,[22],52 ng/g
